Results: ChEMBL document CHEMBL1132232, “7alpha-Iodo and 7alpha-fluoro steroids as androgen receptor-mediated imaging agents” (J Med Chem, 1999)

How the values were obtained:
Rattus norvegicus [1] = assay: Distribution of tissue radioactivity following subcutaneous injection of […] of 5-alpha-DHT 15 min before the administration of the [125I] tracer castrated male rat prostate 1 hour time; type: ADME, organism-based, Prostate gland; conditions: in vivo, sc
Rattus norvegicus [2] = assay: Distribution of tissue Radioactivity following Intravenous injection into castrated male rat prostate at 2 hours time; type: ADME, organism-based, Prostate gland; conditions: in vivo
In short: (§1)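 Male Sprague–Dawley rats, about 250 g, were castrated and injected the next day via the tail vein with 5.4 μCi (2.4 pmol) of 125I tracer in ethanol/saline (1:4). There were 5–6 rats per group. At 0.5, 1, 2 or 4 h, rats were ether-anesthetized and killed by exsanguination. Tissues were dissected, weighed and counted, giving % injected dose/g and prostate/blood ratios.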

Rattus norvegicus [3] = assay: Distribution of tissue Radioactivity following Intravenous injection into castrated male rat lung at 4 hours time; type: ADME, organism-based; conditions: in vivo; in short: as §1
Rattus norvegicus [4] = assay: Distribution of tissue Radioactivity following Intravenous injection into castrated male rat thyroid at 1 hour time; type: ADME, organism-based, Thyroid gland; conditions: in vivo; in short: as §1
Rattus norvegicus [5] = assay: Distribution of tissue Radioactivity following Intravenous injection into castrated male rat prostate/blood at 0.5 hours time; type: ADME, organism-based; conditions: in vivo; in short: as §1
Rattus norvegicus [6] = assay: Distribution of tissue Radioactivity following Intravenous injection into castrated male rat thyroid at 0.5 hours time; type: ADME, organism-based, Thyroid gland; conditions: in vivo; in short: as §1
Rattus norvegicus [7] = assay: Distribution of tissue Radioactivity following Intravenous injection into castrated male rat blood at 4 hours time; type: ADME, organism-based; conditions: in vivo; in short: as §1
Rattus norvegicus [8] = assay: Distribution of tissue Radioactivity following Intravenous injection into castrated male rat prostate at 1 hours time; type: ADME, organism-based, Prostate gland; conditions: in vivo; in short: as §1
Rattus norvegicus [9] = assay: Distribution of tissue Radioactivity following subcutaneous injection of […] of 5-alpha-DHT 15 min before the administration of the [125I]- tracer castrated male rat thyroid at 1 hour time; type: ADME, organism-based, Thyroid gland; conditions: in vivo, sc
Rattus norvegicus [10] = assay: Distribution of tissue Radioactivity following Intravenous injection into castrated male rat spleen at 0.5 hours time; type: ADME, organism-based; conditions: in vivo; in short: as §1
Rattus norvegicus [11] = assay: Distribution of tissue Radioactivity following subcutaneous injection of […] of 5-alpha-DHT 15 min before the administration of the [125I]- tracer castrated male rat kidney at 1 hour time; type: ADME, organism-based; conditions: in vivo, sc
In short: (§2)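 Castrated male Sprague–Dawley rats, about 250 g, received 5α-DHT subcutaneously in propylene glycol/saline (3:2) 15 min before a tail-vein 125I tracer (5.4 μCi, 2.4 pmol, in ethanol/saline 1:4). There were 5–6 rats per group. At 1 h, rats were ether-anesthetized and exsanguinated. Tissues were weighed and counted as % injected dose/g, plus the prostate/blood ratio.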

Rattus norvegicus [12] = assay: Distribution of tissue Radioactivity following subcutaneous injection of […] of 5-alpha-DHT 15 min before the administration of the [125I]- tracer castrated male rat fat at 1 hour time; type: ADME, organism-based, Adipose tissue; conditions: in vivo, sc; in short: as §2
Rattus norvegicus [13] = assay: Distribution of tissue Radioactivity following Intravenous injection into castrated male rat prostate at 0.5 hours time; type: ADME, organism-based, Prostate gland; conditions: in vivo; in short: as §1
Rattus norvegicus [14] = assay: Distribution of tissue Radioactivity following Intravenous injection into castrated male rat muscle at 0.5 hours time; type: ADME, organism-based; conditions: in vivo; in short: as §1
Rattus norvegicus [15] = assay: Distribution of tissue Radioactivity following Intravenous injection into castrated male rat muscle at 1 hour time; type: ADME, organism-based; conditions: in vivo; in short: as §1
Rattus norvegicus [16] = assay: Distribution of tissue Radioactivity following Intravenous injection into castrated male rat prostate at 4 hours time; type: ADME, organism-based, Prostate gland; conditions: in vivo; in short: as §1
Rattus norvegicus [17] = assay: Distribution of tissue Radioactivity following Intravenous injection into castrated male rat muscle at 4 hours time; type: ADME, organism-based; conditions: in vivo; in short: as §1
Rattus norvegicus [18] = assay: Distribution of tissue Radioactivity following Intravenous injection into castrated male rat liver at 2 hours time; type: ADME, organism-based; conditions: in vivo; in short: as §1
Rattus norvegicus [19] = assay: Distribution of tissue Radioactivity following Intravenous injection into castrated male rat kidney at 4 hours time; type: ADME, organism-based; conditions: in vivo; in short: as §1
Rattus norvegicus [20] = assay: Distribution of tissue Radioactivity following Intravenous injection into castrated male rat blood at 2 hours time; type: ADME, organism-based; conditions: in vivo; in short: as §1
Rattus norvegicus [21] = assay: Distribution of tissue Radioactivity following Intravenous injection into castrated male rat fat at 4 hours time; type: ADME, organism-based, Adipose tissue; conditions: in vivo; in short: as §1
Rattus norvegicus [22] = assay: Distribution of tissue Radioactivity following subcutaneous injection of […] of 5-alpha-DHT 15 min before the administration of the [125I]- tracer castrated male rat lung at 1 hour time; type: ADME, organism-based; conditions: in vivo, sc; in short: as §2
Rattus norvegicus [23] = assay: Distribution of tissue Radioactivity following subcutaneous injection of […] of 5-alpha-DHT 15 min before the administration of the [125I]- tracer castrated male rat prostate/blood at 1 hour time; type: ADME, organism-based; conditions: in vivo, sc; in short: as §2
Rattus norvegicus [24] = assay: Distribution of tissue Radioactivity following Intravenous injection into castrated male rat thyroid at 4 hours time; type: ADME, organism-based, Thyroid gland; conditions: in vivo; in short: as §1
Rattus norvegicus [25] = assay: Distribution of tissue Radioactivity following Intravenous injection into castrated male rat blood at 0.5 hours time; type: ADME, organism-based; conditions: in vivo; in short: as §1
Rattus norvegicus [26] = assay: Distribution of tissue Radioactivity following Intravenous injection into castrated male rat fat at 2 hours time; type: ADME, organism-based, Adipose tissue; conditions: in vivo; in short: as §1

Q: `C[C@]12CCC(=O)CC1C[C@@H](I)[C@@H]1[C@@H]2CC[C@@]2(C)[C@H]1CC[C@]2(C)O` (stereo partly specified) was tested. Which Biodistribution (Rattus norvegicus [1]) did it give?
A: The Biodistribution was 0.23%.

Q: And the Dose/g (Rattus norvegicus [2])?
A: Its Dose/g is 0.44%.

Q: And the Dose/g (Rattus norvegicus [3])?
A: Its Dose/g is 0.28%.

Q: What about the Dose/g (Rattus norvegicus [4]) of the same compound?
A: Its Dose/g is 4.07%.

Q: What about the Dose/g (Rattus norvegicus [5]) of the same compound?
A: The Dose/g was 0.7%.

Q: What about the Biodistribution (Rattus norvegicus [6]) of the same compound?
A: The Biodistribution was 1.58%.

Q: What about the Dose/g (Rattus norvegicus [7]) of the same compound?
A: Its Dose/g is 0.37%.

Q: And the Dose/g (Rattus norvegicus [8])?
A: Its Dose/g is 0.39%.

Q: And the Biodistribution (Rattus norvegicus [9])?
A: The Biodistribution was 3.55%.

Q: What about the Dose/g (Rattus norvegicus [10]) of the same compound?
A: Its Dose/g is 0.13%.

Q: And the Biodistribution (Rattus norvegicus [11])?
A: Its Biodistribution is 0.3%.

Q: What about the Biodistribution (Rattus norvegicus [12]) of the same compound?
A: The Biodistribution was 0.29%.

Q: What about the Biodistribution (Rattus norvegicus [13]) of the same compound?
A: Its Biodistribution is 0.21%.

Q: What about the Biodistribution (Rattus norvegicus [14]) of the same compound?
A: The Biodistribution was 0.06%.

Q: What about the Dose/g (Rattus norvegicus [15]) of the same compound?
A: The Dose/g was 0.07%.

Q: What about the Biodistribution (Rattus norvegicus [16]) of the same compound?
A: Its Biodistribution is 0.44%.

Q: And the Biodistribution (Rattus norvegicus [17])?
A: Its Biodistribution is 0.07%.

Q: And the Biodistribution (Rattus norvegicus [18])?
A: Its Biodistribution is 0.23%.

Q: What about the Biodistribution (Rattus norvegicus [19]) of the same compound?
A: The Biodistribution was 0.23%.

Q: What about the Biodistribution (Rattus norvegicus [20]) of the same compound?
A: The Biodistribution was 0.31%.

Q: What about the Biodistribution (Rattus norvegicus [21]) of the same compound?
A: Its Biodistribution is 0.17%.

Q: What about the Dose/g (Rattus norvegicus [22]) of the same compound?
A: The Dose/g was 0.28%.

Q: What about the Dose/g (Rattus norvegicus [23]) of the same compound?
A: The Dose/g was 0.66%.

Q: What about the Biodistribution (Rattus norvegicus [24]) of the same compound?
A: Its Biodistribution is 9.7%.

Q: What about the Dose/g (Rattus norvegicus [25]) of the same compound?
A: Its Dose/g is 0.3%.

Q: And the Dose/g (Rattus norvegicus [26])?
A: The Dose/g was 0.2%.
